Experimental data from ChEMBL document CHEMBL2046408, “Design, synthesis and antimicrobial activities of nitroimidazole derivatives containing 1,3,4-oxadiazole scaffold as FabH inhibitors” (Bioorg Med Chem, 2012).
Converted amounts (≈) assume the structure as drawn.

Experiments:
[1] = Toxicity in RBC assessed as hemolysis; format: cell-based; details: erythrocyte
[2] = inhibition of Escherichia coli FabH expressed in Escherichia coli BL21 (DE3) cells assessed as [3H]acetyl-CoA after 5 mins by liquid scintillation counting; details: in the assay text read “after 25 mins” for “after 5 mins”
In short: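 His-tagged E. coli FabH was expressed in kanamycin-selected culture in LB at 37 °C, induced with 0.5 mM IPTG for 4 h, then Ni–NTA purified. Reactions were run in 20 mM sodium phosphate, pH 7.0, with holo-ACP. They were stopped with ice-cold 50% TCA, the protein was pelleted, and ³H incorporation into product was read by liquid scintillation. Inhibitors were added from DMSO stock, final DMSO ≤2%.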

Bacillus subtilis = test: Antibacterial activity against Bacillus subtilis ATCC 530 after 24 hrs by MTT assay; format: functional; details: ATCC 530, 24 h
In short: (§1)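 Seeded broth in nutrient broth from 24 h bacterial cultures on nutrient agar at 37 °C. Suspension adjusted with sterile saline to 1 × 10⁴–10⁵ CFU. Compounds and reference drugs twofold serially diluted to 100, 50, 25, 12.5, 6.25 … µg/mL. MIC determined by MTT method.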

Staphylococcus aureus = test: Antibacterial activity against Staphylococcus aureus ATCC 25923 after 24 hrs by MTT assay; format: functional; details: ATCC 25923, 24 h; in short: as §1
Pseudomonas aeruginosa = test: Antibacterial activity against Pseudomonas aeruginosa ATCC 27853 after 24 hrs by MTT assay; format: functional; details: ATCC 27853, 24 h; in short: as §1
Escherichia coli = test: Antibacterial activity against Escherichia coli ATCC 25922/35128 after 24 hrs by MTT assay; format: functional; details: ATCC 25922/35128, 24 h; in short: as §1
[3] = inhibition of Escherichia coli FabH expressed in Escherichia coli BL21 (DE3) cells assessed as [3H]acetyl-CoA after 25 mins by liquid scintillation counting

SMILES	IC50 [2] [µM]	MIC (Bacillus subtilis) [µg/mL]	MIC (Staphylococcus aureus) [µg/mL]	MIC (Pseudomonas aeruginosa) [µg/mL]	MIC (Escherichia coli) [µg/mL]	IC50 [3] [µM]	LC30 [1] [µg/mL]
Cc1ncc([N+](=O)[O-])n1Cc1nnc(-c2ccc(Br)cc2)o1	43.8	12.5 (≈ 34.3 µM)	50 (≈ 137 µM)	25 (≈ 68.7 µM)	25 (≈ 68.7 µM)		> 10000
Cc1ncc([N+](=O)[O-])n1Cc1nnc(-c2cccc(F)c2)o1		> 100	> 100	> 100	> 100		
Cc1ncc([N+](=O)[O-])n1Cc1nnc(-c2ccc([N+](=O)[O-])cc2)o1		25 (≈ 75.7 µM)	25 (≈ 75.7 µM)	12.5 (≈ 37.8 µM)	12.5 (≈ 37.8 µM)	40.5	> 10000
Cc1ncc([N+](=O)[O-])n1Cc1nnc(Cc2ccc(F)cc2)o1		50 (≈ 158 µM)	25 (≈ 78.8 µM)	12.5 (≈ 39.4 µM)	25 (≈ 78.8 µM)		
Cc1ncc([N+](=O)[O-])n1Cc1nnc(Cc2ccc(Cl)cc2)o1		50 (≈ 150 µM)	25 (≈ 74.9 µM)	12.5 (≈ 37.5 µM)	50 (≈ 150 µM)		
Cc1ncc([N+](=O)[O-])n1Cc1nnc(Cc2ccc(Br)cc2)o1		50 (≈ 132 µM)	50 (≈ 132 µM)	25 (≈ 66.1 µM)	50 (≈ 132 µM)		
Cc1ncc([N+](=O)[O-])n1Cc1nnc(Cc2cccc(F)c2)o1		> 100	> 100	> 100	> 100		
Cc1ncc([N+](=O)[O-])n1Cc1nnc(Cc2cccc(Br)c2)o1		25 (≈ 66.1 µM)	50 (≈ 132 µM)	6.25 (≈ 16.5 µM)	25 (≈ 66.1 µM)		
Cc1ncc([N+](=O)[O-])n1Cc1nnc(Cc2ccc([N+](=O)[O-])cc2)o1		25 (≈ 72.6 µM)	50 (≈ 145 µM)	25 (≈ 72.6 µM)	25 (≈ 72.6 µM)		
COc1cccc(Cc2nnc(Cn3c([N+](=O)[O-])cnc3C)o2)c1		25 (≈ 75.9 µM)	50 (≈ 152 µM)	12.5 (≈ 38 µM)	25 (≈ 75.9 µM)		
COc1ccccc1Cc1nnc(Cn2c([N+](=O)[O-])cnc2C)o1		25 (≈ 75.9 µM)	25 (≈ 75.9 µM)	12.5 (≈ 38 µM)	50 (≈ 152 µM)		
Cc1ccccc1Cc1nnc(Cn2c([N+](=O)[O-])cnc2C)o1		50 (≈ 160 µM)	25 (≈ 79.8 µM)	25 (≈ 79.8 µM)	12.5 (≈ 39.9 µM)		
NC[C@H]1O[C@H](O[C@H]2[C@H](O)[C@@H](O[C@H]3O[C@H](CO)[C@@H](O)[C@H](N)[C@H]3O)[C@H](N)C[C@@H]2N)[C@H](O)[C@@H](O)[C@@H]1O [KANAMYCIN]		1.56 (≈ 3.22 µM)	1.56 (≈ 3.22 µM)	3.13 (≈ 6.46 µM)	3.13 (≈ 6.46 µM)		

Continued by falling MIC (Bacillus subtilis), values first:

IC50 [2] [µM]	MIC (Bacillus subtilis) [µg/mL]	MIC (Staphylococcus aureus) [µg/mL]	MIC (Pseudomonas aeruginosa) [µg/mL]	MIC (Escherichia coli) [µg/mL]	IC50 [3] [µM]	SMILES	LC30 [1] [µg/mL]
18.6	12.5 (≈ 41.2 µM)	25 (≈ 82.4 µM)	25 (≈ 82.4 µM)	12.5 (≈ 41.2 µM)		Cc1ncc([N+](=O)[O-])n1Cc1nnc(-c2ccc(F)cc2)o1	> 10000
28.3	12.5 (≈ 39.1 µM)	25 (≈ 78.2 µM)	12.5 (≈ 39.1 µM)	12.5 (≈ 39.1 µM)		Cc1ncc([N+](=O)[O-])n1Cc1nnc(-c2ccc(Cl)cc2)o1	> 10000
16.9	6.25 (≈ 17.2 µM)	25 (≈ 68.7 µM)	25 (≈ 68.7 µM)	6.25 (≈ 17.2 µM)		Cc1ncc([N+](=O)[O-])n1Cc1nnc(-c2cccc(Br)c2)o1	> 10000
9.4	6.25 (≈ 19.8 µM)	12.5 (≈ 39.6 µM)	12.5 (≈ 39.6 µM)	12.5 (≈ 39.6 µM)		COc1cccc(-c2nnc(Cn3c([N+](=O)[O-])cnc3C)o2)c1	> 10000
4.3	1.56 (≈ 4.95 µM)	3.13 (≈ 9.93 µM)	1.56 (≈ 4.95 µM)	1.56 (≈ 4.95 µM)		COc1ccccc1-c1nnc(Cn2c([N+](=O)[O-])cnc2C)o1	> 10000
	1.56 (≈ 5.21 µM)	6.25 (≈ 20.9 µM)	3.13 (≈ 10.5 µM)	1.56 (≈ 5.21 µM)	5.1	Cc1ccccc1-c1nnc(Cn2c([N+](=O)[O-])cnc2C)o1	> 10000
